According to paper PMC7003773 (Clinical Pharmacology in Drug Development, 2019):
Like-named read-outs stand apart in the source and are kept apart here.

Tests used:
S. aureus = settings: neutropenic murine thigh model; cited from earlier work
[1] = tested on: Staphylococcus aureus, Streptococcus pyogenes, Streptococcus dysgalactiae, vancomycin-susceptible Enterococcus faecalis; assay: MIC distributions from 2017 surveillance program; type: cell-based; settings: 2017 surveillance data, United States and Europe, 4 most relevant species
In short: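 Isolates came from the 2017 surveillance program: 70 US medical centers across 9 Census regions and 38 centers in 18 European countries. MICs were determined centrally at one reference laboratory by CLSI M07-A10 (2015) dilution methods. Isolate counts: S. aureus n = 8833, S. pyogenes n = 941, S. dysgalactiae n = 312, vancomycin-susceptible E. faecalis n = 1060. Distributions were plotted as histograms on a log MIC axis.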

[2] = Population pharmacokinetic analysis of clinical plasma concentration data; type: in vivo, human
In short: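 Plasma sampled 1, 18, 23 and 36–48 h post-infusion. Assayed by LC-MS/MS (0.5–500 µg/mL), sub-0.5 µg/mL values dropped. Modelled in NONMEM with FOCE, log-normal IIV, stepwise covariates (forward P < .01, backward P < .001) and bootstrap uncertainty. T1/2 taken from 100 000 parameter draws.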

[3] = cited from earlier work
serum albumin = settings: intravenous dose; unchanged by drug concentration, renal impairment or hepatic function; cited from earlier work
[4] = final popPK model, typical value

rightmost histogram bar of the MIC distributions (highest MIC observed) [1]: 0.25
total volume of distribution ([2]; 3-compartment popPK model): ~15 L
T1/2 ([2]; calculated from 100 000 random samples drawn from mean and covariance of estimated model parameters): 8.77 days
Q2, distributional clearance ([2]; final popPK model, no IIV): 0.288 L/h
Q3, distributional clearance ([2]; final popPK model, no IIV): 2.11 L/h
V1, central volume of distribution [2, 4]: 3.04 L
V2 [2, 4]: 8.78 L
V3 [2, 4]: 3.28 L
Structure (SMILES): CN[C@H]1C(=O)N[C@@H]2Cc3ccc(cc3)Oc3cc4cc(c3O[C@@H]3O[C@H](C(=O)O)[C@@H](O)[C@H](O)[C@H]3NC(=O)CCCCCCCCC(C)C)Oc3ccc(cc3Cl)[C@@H](O)[C@@H]3NC(=O)[C@H](NC(=O)[C@@H]4NC(=O)[C@@H](NC2=O)c2cc(cc(O)c2Cl)Oc2cc1ccc2O)c1ccc(O)c(c1)-c1c(O[C@H]2O[C@H](CO)[C@@H](O)[C@H](O)[C@@H]2O)cc(O)cc1[C@@H](C(=O)NCCCN(C)C)NC3=O [dalbavancin]
2-log kill target, fAUC/MIC (S. aureus): 111.1
total volume of distribution (Vd) [3]: ~16 L
total drug clearance ([3]; healthy subjects): approximately 0.04 L/h
fraction of dose excreted as minor metabolite ([3]; healthy volunteers, 1000 mg intravenous dose of dalbavancin, by 42 days postdose): 12%
fraction of dose excreted in the feces ([3]; healthy volunteers, 1000 mg intravenous dose, by 42 days postdose): one‐third
fraction of dose excreted in urine unmodified ([3]; healthy volunteers, 1000 mg intravenous dose): one‐third
terminal half-life ([3]; intravenous): > 14 days
total drug clearance ([3]; patients): ~0.058 L/h
fraction bound to serum albumin / plasma protein (serum albumin): approximately 93%
